Reference: ChEMBL document CHEMBL4513216, “Probing the Open Global Health Chemical Diversity Library for Multistage-Active Starting Points for Next-Generation Antimalarials” (ACS Infect Dis, 2020)

experiment: Toxicity liver stage against HepG2, at 10uM; type: cell-based; set-up: test concentration 10 uM, cell line HepG2-A16-CD81EGFP; details: human, HepG2-A16-CD81EGFP cells; read-out: INHIBITION
Summary of the method: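 Uninfected HepG2-A16-CD81EGFP cells, 3 × 10^3 per well, 1536-well, plated on prespotted compound at 10 μM final, parasite-free screening media added to match infected plates; puromycin 10 μM positive, DMSO 0.5% negative; run in parallel with 48 h PbLuc assay at 37 °C, 5% CO2; viability by CellTiter-Glo luminescence, normalized to controls.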

SMILES	cytotoxicity at 10 µM
O=C(NC[C@H]1OC[C@@H](NC2CCC2)[C@@H]1O)Nc1ccccc1	-4.16%
Cc1cccc(CNC[C@H]2COCc3nc4cccnc4n32)n1	-1.79%
COC(=O)c1cccc(C(=O)NCc2ccco2)n1	7.44%
COc1ccc(S(=O)(=O)NCCCc2ccc(N(C)C)cc2)cc1Cl	-0.399%
COc1ccc(F)cc1S(=O)(=O)NCCn1cnc(C)cc1=O	-6.49%
NC(=O)C1CCN(c2nc3nccc(-c4ccncc4)c3c(=O)[nH]2)CC1	6.09%
CCC(=O)N1CCN(c2ncnc3cc4c(cc23)OCCO4)CC1	10.2%
CC(NC(=O)CN1CCN(Cc2ccc(Br)s2)CC1)c1ccccc1 (centres undefined)	8.44%
N#Cc1ccc(F)c(CN2CCc3sccc3C2)c1	-3.09%
COc1ccc(C)nc1NC(=O)Cc1c(C)nn(C)c1C	-0.302%
O=C(NCC1CC1)C1CCCN(c2cccc(C(F)(F)F)n2)C1 (centres undefined)	8.21%
CCc1nc(C(=O)N(CC)CC(=O)N(C)C)nn1-c1ccccc1Cl	5.25%
CC(C)N(CCSc1ncnc2[nH]ncc12)C(C)C	0.25%
Cc1ccc(C(=O)O)cc1S(=O)(=O)N(C)c1cccc(C#N)c1	10.6%
O=C1CC(N(C(=O)CCc2c[nH]c3ccccc23)C2CC2)C(=O)N1 (centres undefined)	0.247%
CC(C)C(c1cccnc1)N(C)C(=O)Cc1c(F)cccc1F (centres undefined)	-0.595%
CCCNC(=O)CNc1cc(C(=O)N2CCSCC2)ccc1C	-5.91%
O=C(CN1CCCCCCC1=O)NCc1ccccn1	-15.3%
CN(C)S(=O)(=O)N1CCC(Oc2ccc(C#N)cc2)CC1	3.96%
COc1cc(OC)c(-c2nc3c([nH]2)c(C2CC2)nn3C)cc1OC	-5.02%
CC[C@H](C)[C@@H](CO)NC(C)Cc1ccc(C)cc1 (some centres undefined)	-4.48%
CC(C)[C@@H]1CN(c2ncc(F)cn2)C[C@H]1NS(=O)(=O)N(C)C	14%

SMILES	cytotoxicity at 10 µM
CS(=O)(=O)N[C@H]1CN(C(=O)CCc2ccc(=O)[nH]n2)C[C@@H]1C1CC1	1.56%
Cc1nccn1CCN(C)C(=O)c1cn(CC2CCCCC2)nn1	-1.84%
C[C@@H]1CN(C(=O)C2(N3CCCCC3)Cc3ccccc3C2)C[C@H](C)O1	-0.238%
Cc1nn2c(N3CCC(O)CC3)cc(-c3ccccc3)nc2c1C	-6.54%
CCc1nc(C2CCCN2Cc2nnc(C3CCC3)o2)no1 (centres undefined)	1.48%
Cc1ccccc1CC(=O)N1CCOCC1c1c(C)n[nH]c1C (centres undefined)	-5.6%
CCNc1cc2c(nn1)CCN(C(=O)c1ccc(C(N)=O)cc1)C2	-15.6%
Cc1nc(C)n(CC2CN(CCOc3ccc(C#N)cc3)CCO2)n1 (centres undefined)	-2.69%
O=C(CCc1cc(F)ccc1F)NS(=O)(=O)c1ccc2c(c1)OCCO2	-18.8%
Cc1cn2nc(N3CCN(Cc4nc(C(C)C)no4)CC3)sc2n1	-7.27%
NC(=O)COc1cccc(C(=O)N2CCCC(n3ccnc3)C2)c1 (centres undefined)	-9.63%
O=C(CN1CCN(C(=O)Cc2ccc3c(c2)OCCO3)CC1)NC1CC1	-2.35%
CC(CCc1ccccc1)NC(=O)Nc1cnn(CC(N)=O)c1 (centres undefined)	1.64%
NC(=O)C1CCC(NC(=O)COc2ccc(Cl)c(Cl)c2)CC1 (centres undefined)	-12.5%
CC(C)COC(C)C(=O)NCc1ccc(N(C)C)cc1 (centres undefined)	2.53%
O=C(NCCS(=O)(=O)N1CCc2ccccc21)c1c(O)cc(F)cc1F	0.217%
Cc1ncnc2c1CCN(Cc1ccc3c(c1)OCO3)CC2	-9.23%
O=C(c1cnccn1)N1C[C@@H]2CCN(c3cccnc3)C[C@@H]2C1	-65.8%
COc1ccc(C[C@H]2CN(C(=O)CN(C)C)CC[C@H]2OC)cc1	3.96%
COc1ncccc1CN1CCC2(CC1)CN(c1ccccn1)CCO2	-6.6%
Cc1ccoc1C(=O)N1C[C@H]2CCC[C@@]2(COCc2ccncc2)C1	9.56%
Cc1ccc(NC(=O)Nc2c(O)c3ccccc3oc2=O)cc1	3.21%
